# TAAR1 ag = human TAAR1 agonism; Q96RJ0; CHO RD-HGA16 TAAR1, Fluo-8 calcium fluorescence; vehicle wells 0%, saturating PEA agonist 100%; activation, % at 3 µM; hit rate 0.99% among 360,000; AID 624467;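 active = activation above the mean activation of all test compounds in the run plus 3 SD, cut at about 38% in these data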
#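 test system = CHO RD-HGA16 cells carrying human TAAR1 plus Gα16 | schedule = 17-24 h seeding, 75 min 37 °C dye, 30 min RT | compound dosing = 3 µM single concentration | control set = DMSO and PEA EC100 | replicates = n 1 | signal = Fluo-8 fluorescence, 5 s baseline then 140 s kinetic read | measure = percent activation vs PEA EC100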
# MPTP inh = blocks calcium-induced mitochondrial swelling; isolated mouse mitochondria, Ca2+ swelling absorbance, 30 min; inhibition, % at 10 µM; hit rate 1.4% among 360,000; AID 602449;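 active = inhibition of 50% or more, scaled per plate between neutral and stimulator controls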
# GPR7 antag = human neuropeptides B/W receptor 1 antagonism; P48145; GPR7-expressing cells, fluorescence antagonist assay; inhibition, % at 4.4 µM; hit rate 1.1% among 290,000; AID 1861; in the data active = inhibition above about 16%, passing the limit was not always enough;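 note: cells stimulated with the agonist NPW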
# DAGLB inh = diacylglycerol lipase beta (human) inhibition | Q8NCG7 | HEK293T DAGLB membrane lysate, EnzChek fluorogenic substrate | inhibition, % at 5.17 µM | hit rate 0.059% among 340,000; in the data active = inhibition above about 34%
# Target sequence (Q8NCG7 whole entry, looked up): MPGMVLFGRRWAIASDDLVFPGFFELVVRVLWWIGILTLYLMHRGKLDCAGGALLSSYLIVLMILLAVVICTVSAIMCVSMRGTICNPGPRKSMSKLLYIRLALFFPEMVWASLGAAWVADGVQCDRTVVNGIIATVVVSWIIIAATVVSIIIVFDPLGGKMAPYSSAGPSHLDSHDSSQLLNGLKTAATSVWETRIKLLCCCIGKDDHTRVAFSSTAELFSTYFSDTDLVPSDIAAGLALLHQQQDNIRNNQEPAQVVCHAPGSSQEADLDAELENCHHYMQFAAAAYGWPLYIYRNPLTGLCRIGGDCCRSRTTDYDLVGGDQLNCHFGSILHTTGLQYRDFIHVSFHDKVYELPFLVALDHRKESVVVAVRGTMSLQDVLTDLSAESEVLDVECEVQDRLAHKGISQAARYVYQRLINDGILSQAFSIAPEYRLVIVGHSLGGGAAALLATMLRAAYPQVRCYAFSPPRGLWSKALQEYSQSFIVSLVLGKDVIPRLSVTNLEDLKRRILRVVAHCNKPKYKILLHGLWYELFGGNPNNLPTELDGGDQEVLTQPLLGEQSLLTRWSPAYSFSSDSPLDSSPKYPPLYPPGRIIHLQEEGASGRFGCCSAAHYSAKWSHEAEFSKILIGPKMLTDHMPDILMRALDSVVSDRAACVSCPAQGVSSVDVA
# TAAR1 antagonist = human TAAR1 antagonism | Q96RJ0 | CHO RD-HGA16 TAAR1, Fluo-8 calcium fluorescence, antagonist | inhibition, % at 3 µM | hit rate 1.5% among 360,000 | AID 624466;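 active = inhibition above a per-plate cutoff, the mean inhibition of test compounds on that plate plus 3 SD, cut at about 49% in these data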
#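 Assay system: CHO-derived RD-HGA16 cells stably expressing human TAAR1 plus Gα16. Timing: 140 s kinetic read after compound, 140 s after agonist. Technique: kinetic Fluo-8 calcium fluorescence measurement. Measure: % inhibition of agonist calcium response.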
# Rh123 counter = mitochondrial membrane potential, counter-screen. shares compounds with MPTP inh. isolated mitochondria, Rhodamine 123 fluorescence. inhibition, % at 10 µM. hit rate 78% among 5,000. AID 624504; in the data active = inhibition above about 22%
# MPTP abs DR = MPTP inhibition, dose response swelling confirmation. shares compounds with MPTP inh. isolated mitochondria swelling, absorbance. IC50, µM. hit rate 58% among 780. AID 651561; in the data active = IC50 below about 20 µM
# MPTP cs DR = MPTP inhibitor counter-screen activity, dose response; isolated mitochondria counterscreen, fluorescence read-out; AID 651564; shares compounds with MPTP inh; hit rate 49% among 780; IC50, µM; in the data active = IC50 below about 80 µM
# A number is an active result; i = inactive; nt = not tested or not shown. Shown are actives, neighbours in structure and some others; about 4% of the full set was active somewhere.
SMILES,TAAR1 ag,MPTP inh,GPR7 antag,DAGLB inh,TAAR1 antagonist,Rh123 counter,others
CC(=O)Nc1ccc(CN(C)c2c(C)nc3ccc(C(=O)N(C)Cc4ccco4)cn23)cc1,i,i,nt,nt,i,nt,
CCOc1ccc(NC(=O)CN2CCc3ccccc3C2)cc1,i,i,i,i,i,nt,
O=C(Nc1nc2c(s1)CCCC2)c1nn(Cc2ccccc2)c(=O)c2ccccc12,i,59.0,i,i,i,i,MPTP abs DR=i;MPTP cs DR=i
COCCNC(=O)C(c1cccs1)N(Cc1ccccc1)C(=O)Cn1nnc2ccccc21 (stereo unspecified),i,i,i,i,i,nt,
Cc1ccc(C(=Cc2ccc([N+](=O)[O-])cc2)C(=O)O)cc1,i,i,nt,i,i,nt,
Cc1ccc(F)cc1NCC(=O)Nc1ccc(Br)cc1,i,71,i,i,i,72,
O=C(Oc1cccc(C(=S)N2CCCCC2)c1)c1ccccc1,i,i,i,i,i,nt,
Oc1c(Br)cc(Br)cc1CNc1ccc(F)cc1,i,77.8,i,i,i,80.9,
COc1ccc(C2SCC(=O)N2CCc2ccc(OC)c(OC)c2)cc1 (stereo unspecified),i,71,i,i,i,33,
CCCn1c(=O)[nH]c(=O)c2c1nc(-c1ccc(OC(F)F)c(OC)c1)n2CCOC,i,80.4,i,i,i,i,MPTP abs DR=i;MPTP cs DR=i
Cc1ccc(S(=O)(=O)NC(=O)C2(C)CCN2C(=O)C2(c3ccc(Cl)cc3)CCC2)nc1 (stereo unspecified),i,i,nt,nt,i,nt,
Cc1oc(-c2ccc(Cl)cc2)nc1CN1CCC(C(=O)N2CCN(Cc3ccccc3)CC2)CC1,i,57,i,i,i,i,MPTP abs DR=i;MPTP cs DR=30
CC1(C(=O)NS(=O)(=O)c2cccc(F)c2)CCN1C(=O)CC1CCCCC1 (stereo unspecified),i,i,nt,nt,i,nt,
O=C(c1cc(COc2ccc3ncccc3c2)on1)N1CCCC1,i,52.2,i,i,i,69.9,
c1ccc(CCNc2cc(-c3ccc4ccccc4c3)nc3ccnn23)nc1,i,i,nt,nt,i,nt,
O=C(/C(=C\c1ccccc1)c1nc2ccccc2[nH]1)c1ccc(Cl)cc1,i,74.6,i,i,i,75.0,
Cc1ccc(CN=Cc2[nH]c3ccc(Br)c(Cl)c3c2O)cc1,i,69.1,i,i,i,i,
O=C(/C=C/c1cccs1)c1ccc(NC(=O)c2cccc(Br)c2)cc1,i,54,i,i,55,62,
O=C1c2ccccc2C2=Nc3ccccc3SC(c3ccc(Cl)cc3)C12 (stereo unspecified),i,89,i,i,i,56,
O=C(Cc1csc(NC(=O)Nc2ccc(Cl)cc2)n1)NC1CCCC1,i,94,nt,i,i,81,
Cc1cccc(NC(=O)Nc2ccc3c(c2)CCC3)c1,i,80,i,i,i,77,
COCCNC(=S)N(C)[C@H]1C[C@H]2c3cc(N4CCN(C)CC4)ccc3CCN2C(=O)[C@H]1[C@H](C)O,i,i,nt,i,i,nt,
Cc1cnc(NC(=O)Nc2ccc(Cl)cc2)s1,40,82,i,i,i,86,
O=C1NC(=S)S/C1=C\c1cc2ccccc2nc1N1CCCCC1,i,73,i,i,i,67,
O=[N+]([O-])c1ccc(Oc2ccc(S(=O)(=O)Nc3ccccc3)cc2)cc1,nt,69.1,58.0,i,nt,85.1,
SMILES,TAAR1 ag,MPTP inh,GPR7 antag,DAGLB inh,TAAR1 antagonist,Rh123 counter,others
O=C(Nc1nc(OCCN2CCCC2=O)cnc1/C=C\c1ccccc1)c1cc2ccccc2s1,i,i,nt,nt,i,nt,
COc1ccc(NC(=O)Cn2c(C)cc(=O)c3ccccc32)cc1,i,61,i,i,i,41,
CC[C@H](C)Cc1cn([C@@H](CCCCN)C(=O)NCCCCCCCCCCC(=O)N2CCNCC2)nn1,i,89,nt,i,i,i,
Fc1ccc(/C=C\c2nccc3c2[nH]c2ccccc23)cc1,i,87,i,i,i,80,
Cc1ccc2sc(N(CCCN(C)C)C(=O)c3ccc(S(=O)(=O)N4CCc5ccccc5C4)cc3)nc2c1C,i,90,nt,i,i,i,MPTP abs DR=i;MPTP cs DR=i
O=C(c1ccc(Cl)cc1)C1CCCN(Cc2cccn2-c2ccccn2)C1 (stereo unspecified),i,i,i,i,i,nt,
N#C/C(=C\c1coc2ccccc2c1=O)C(N)=S,i,i,i,i,i,nt,
O=C(O)c1ccc(NC2=C/C(=N/S(=O)(=O)c3ccccc3)c3ccccc3C2=O)cc1,i,i,i,i,i,nt,
Cc1cc(C(=O)NC2CCCc3c2cnn3-c2cccc(C)c2C)n(C)n1 (stereo unspecified),i,90,i,i,i,108,
Cc1cc(N2CCN(CC(C)(C)O)C[C@H]2C)ccc1N1CCN(Cc2ccccc2)[C@H](C)C1,i,nt,nt,nt,i,nt,
Cc1ccccc1S(=O)(=O)N(C)C[C@H]1OCc2cnnn2CCCC(=O)N([C@H](C)CO)C[C@@H]1C,i,nt,nt,nt,i,nt,
COC(=O)c1cc(Cl)c(NC(=O)/C=C/c2ccc(Cl)cc2Cl)cc1OC,i,83,i,i,i,i,MPTP abs DR=i;MPTP cs DR=4.4
O=C(C[C@@H]1C[C@@H]2c3cc(NC(=O)c4ccc5c(c4)OCO5)ccc3O[C@@H]2[C@@H](CO)O1)NCc1cccnc1,i,nt,nt,nt,i,nt,
COc1ccc(C2(C)C(C#N)C(=O)NC(=O)C2C#N)cc1 (stereo unspecified),i,i,nt,i,i,nt,
O=C(C1=C(O)C(=O)N(Cc2cccnc2)C1c1cccc(Oc2ccccc2)c1)c1ccco1 (stereo unspecified),i,i,nt,i,i,nt,
COc1ccc(C)c2sc(N(CCCN(C)C)C(=O)c3ccc(S(=O)(=O)N4CCc5ccccc5C4)cc3)nc12,48,96,nt,i,i,i,
CS(=O)(=O)/C(C#N)=C\c1cnc(S(=O)(=O)c2ccccc2)s1,nt,nt,i,nt,nt,nt,
CC1CCN(S(=O)(=O)c2ccc(NC(=O)Cn3nnc(-c4ccccc4)n3)cc2)CC1,i,54,i,i,i,56,
Cc1cnc(NC(=O)CSc2ccc(Cl)cc2)s1,i,i,i,i,i,nt,
Cc1ccc(NC(=O)c2cccs2)cc1S(=O)(=O)Nc1cccc(Cl)c1,i,60,i,i,i,68,
O=[N+]([O-])c1cc(NS(=O)(=O)c2ccc(Cl)nc2)ccc1Cl,i,84.7,nt,i,i,96.9,
Cc1ccc(S(=O)(=O)NCc2ccc(C(=O)NCCN(Cc3ccccc3)C(C)C)cc2)cc1,i,51,i,i,i,71,
CCOC(=O)/C=C/c1cccc(C)c1O,i,i,nt,nt,i,nt,
C[C@H](c1ccccc1)N1C[C@@H](COCc2ccccc2)Oc2cccc(Oc3ccc(C(C)(C)C)cc3)c2S1(=O)=O,i,nt,nt,nt,i,nt,
Cc1ccc2nc3c(c(Nc4cccc(O)c4)c2c1)CCC3,i,i,i,i,i,nt,
C=CCCC1CN(Cc2ccc(OC)cc2)S(=O)(=O)c2c(Oc3cc(C)c(C)c(C)c3)cccc2O1 (stereo unspecified),i,nt,nt,nt,i,nt,
CN1C(=O)c2ccc(NC(=O)c3ccc(N4CCCCC4)c([N+](=O)[O-])c3)cc2C1=O,i,i,i,i,i,nt,

# High-throughput results (PubChem)
